In ChEMBL document CHEMBL3351655, “Scaffold decoration at positions 5 and 8 of 1,2,4-triazolo[1,5-c]pyrimidines to explore the antagonist profiling on adenosine receptors: a preliminary structure-activity relationship study” (J Med Chem, 2014):

Legend:
CHO [1] = assay: Selectivity ratio of Ki for human adenosine A1 receptor expressed in CHO cells to Ki for human adenosine A2A receptor expressed in CHO cells; format: cell-based
Adenosine receptor A2b = biological target: T1, Adenosine receptor A2b (Homo sapiens, UniProt P29275); assay: Antagonist activity at human adenosine A2B receptor expressed in CHO cells assessed as inhibition of NECA-stimulated adenylyl cyclase activity; format: functional, cell-based
T1 sequence (P29275 whole entry): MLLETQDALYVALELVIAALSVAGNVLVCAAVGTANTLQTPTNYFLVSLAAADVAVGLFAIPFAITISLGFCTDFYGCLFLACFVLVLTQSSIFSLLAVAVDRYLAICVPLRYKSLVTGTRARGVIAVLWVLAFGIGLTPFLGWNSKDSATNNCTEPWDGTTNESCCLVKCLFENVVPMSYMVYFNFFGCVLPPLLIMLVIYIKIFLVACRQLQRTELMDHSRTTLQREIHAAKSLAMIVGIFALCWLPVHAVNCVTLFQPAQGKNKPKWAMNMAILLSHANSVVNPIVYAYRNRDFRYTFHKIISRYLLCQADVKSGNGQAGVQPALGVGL
Summary of the method: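 Membranes from stably transfected CHO cells, made with a single high-speed centrifugation of the homogenate. Incubated 20 min with about 150 000 cpm [α-³²P]ATP, in a mixture without EGTA and NaCl. IC50 for concentration-dependent inhibition of NECA-stimulated adenylyl cyclase was fitted with the Hill equation and converted to Ki by Cheng–Prusoff.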

Adenosine receptor A1 = biological target: T2, Adenosine receptor A1 (Homo sapiens, UniProt P30542); assay: Displacement of [3H]CCPA from human adenosine A1 receptor expressed in CHO cells; format: cell-based
T2 sequence (P30542 whole entry): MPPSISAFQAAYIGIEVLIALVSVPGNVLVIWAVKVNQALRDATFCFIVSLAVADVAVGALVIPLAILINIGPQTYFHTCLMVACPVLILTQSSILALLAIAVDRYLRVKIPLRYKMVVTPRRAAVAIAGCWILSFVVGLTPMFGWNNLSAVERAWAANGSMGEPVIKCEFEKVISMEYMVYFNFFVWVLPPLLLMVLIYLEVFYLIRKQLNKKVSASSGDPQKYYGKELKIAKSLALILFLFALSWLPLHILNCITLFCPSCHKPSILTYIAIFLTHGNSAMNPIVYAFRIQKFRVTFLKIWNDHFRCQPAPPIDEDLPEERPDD
Summary of the method: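 Stably transfected CHO cells were homogenised and spun at 1000g to remove nuclei and fragments. Membranes were then pelleted at 100 000g, resuspended in binding buffer, frozen in liquid nitrogen and stored. Radioligand was [³H]CCPA, with nonspecific binding defined by 1 mM theophylline.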

Adenosine receptor A3 = biological target: T3, Adenosine receptor A3 (Homo sapiens, UniProt P0DMS8); assay: Displacement of [3H]NECA from human adenosine A3 receptor expressed in CHO cells; format: cell-based
T3 sequence (P0DMS8 whole entry): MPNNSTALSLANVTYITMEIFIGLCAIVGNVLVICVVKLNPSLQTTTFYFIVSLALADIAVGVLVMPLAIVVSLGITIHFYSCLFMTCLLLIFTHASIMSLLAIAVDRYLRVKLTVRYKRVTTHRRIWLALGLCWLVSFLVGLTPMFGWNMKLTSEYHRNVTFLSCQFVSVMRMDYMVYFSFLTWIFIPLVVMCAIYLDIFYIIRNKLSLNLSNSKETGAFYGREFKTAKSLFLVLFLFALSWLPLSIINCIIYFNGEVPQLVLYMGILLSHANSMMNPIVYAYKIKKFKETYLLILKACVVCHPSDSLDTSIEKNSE
Summary of the method: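 Radioligand [³H]NECA was used on membranes from stably transfected CHO cells, prepared by a 1000g clearing spin then pelleting at 100 000g. Pellets were resuspended in binding buffer, frozen in liquid nitrogen and stored. Nonspecific binding was defined with 100 μM R-PIA.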

Adenosine receptor A2a = Adenosine receptor A2a (Homo sapiens, UniProt P29274); assay: Displacement of [3H]NECA from human adenosine A2A receptor expressed in CHO cells; format: cell-based
CHO [2] = assay: Selectivity ratio of Ki for human adenosine A2A receptor expressed in CHO cells to Ki for human adenosine A3 receptor expressed in CHO cells; format: cell-based
[3] = biological target: Adenosine receptors; A1 & A3 (Homo sapiens) (UniProt P30542+P0DMS8); assay: Selectivity ratio of Ki for human adenosine A1 receptor expressed in CHO cells to Ki for human adenosine A3 receptor expressed in CHO cells; format: cell-based

Sequence of Adenosine receptor A2a (P29274 whole entry): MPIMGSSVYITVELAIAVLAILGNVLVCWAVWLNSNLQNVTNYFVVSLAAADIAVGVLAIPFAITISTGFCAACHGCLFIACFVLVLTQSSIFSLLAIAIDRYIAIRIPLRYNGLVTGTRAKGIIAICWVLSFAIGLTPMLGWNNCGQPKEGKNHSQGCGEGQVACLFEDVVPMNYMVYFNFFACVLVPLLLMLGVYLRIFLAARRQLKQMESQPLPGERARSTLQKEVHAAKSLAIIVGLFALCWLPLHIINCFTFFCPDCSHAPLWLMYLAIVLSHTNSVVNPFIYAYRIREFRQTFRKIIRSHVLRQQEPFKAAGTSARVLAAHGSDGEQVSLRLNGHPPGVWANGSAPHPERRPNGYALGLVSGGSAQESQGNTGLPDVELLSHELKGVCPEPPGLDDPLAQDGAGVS

Compound	Ratio Ki (CHO [1])	Ki (Adenosine receptor A2b)	Ki (Adenosine receptor A1)	Ki (Adenosine receptor A3)	Ki (Adenosine receptor A2a)	Ratio Ki (CHO [2])	Ratio Ki [3]
CCOC(=O)c1cnc(NC2CC2)n2nc(-c3ccco3)nc12	1.62	2260 nM	60.7 nM	9.52 nM	37.4 nM	3.93	6.38
CCOC(=O)c1cnc(NC(=O)Nc2ccccc2)n2nc(-c3ccco3)nc12	66.8	1900 nM	322 nM	357 nM	4.82 nM	0.01	0.9
CCNc1ncc(C(=O)O)c2nc(-c3ccco3)nn12	3.23	> 10000 nM	11900 nM	480 nM	3680 nM	7.67	24.8
CNC(=O)c1cnc(NCc2ccc(OC)c(OC)c2)n2nc(-c3ccco3)nc12	16.6	2490 nM	428 nM	282 nM	25.8 nM	0.09	1.52
CCOC(=O)c1cnc(NC2CCCCCC2)n2nc(-c3ccco3)nc12	0.98	> 10000 nM	231 nM	321 nM	235 nM	0.73	0.72
CCOC(=O)c1cnc(NCc2ccc(Cl)cc2)n2nc(-c3ccco3)nc12	11.8	1630 nM	866 nM	56.8 nM	73.2 nM	1.29	15.2
CCOC(=O)c1cnc(NCc2ccc(C)cc2)n2nc(-c3ccco3)nc12	11	10000 nM	1340 nM	56.1 nM	122 nM	2.17	23.9
CCOC(=O)c1cnc(NCc2ccccc2)n2nc(-c3ccco3)nc12	29.4	2510 nM	940 nM	10 nM	32 nM	3.2	94
O=C(O)c1cnc(NCc2ccccc2)n2nc(-c3ccco3)nc12	1.39	> 10000 nM	5090 nM	2230 nM	3660 nM	1.64	2.28
CCOC(=O)c1cnc(NCC(C)C)n2nc(-c3ccco3)nc12	1.03	7150 nM	45.6 nM	24.4 nM	44.4 nM	1.82	1.87
CCOC(=O)c1cnc(N(C)C)n2nc(-c3ccco3)nc12	2.07	> 10000 nM	13400 nM	275 nM	6480 nM	23.6	48.7
O=C(Nc1ccccc1)Nc1ncc(C(=O)NCCc2ccccc2)c2nc(-c3ccco3)nn12	7.1	> 30000 nM	365 nM	1350 nM	51.4 nM	0.04	0.27
CCOC(=O)c1cnc(NOC)n2nc(-c3ccco3)nc12	31	> 10000 nM	6510 nM	1190 nM	210 nM	0.18	5.47
COc1ccc(CNc2ncc(C(=O)O)c3nc(-c4ccco4)nn23)cc1OC		> 30000 nM	958 nM	159 nM	5320 nM	33.4	6.02
CNc1ncc(C(=O)O)c2nc(-c3ccco3)nn12		> 10000 nM	> 100000 nM	15900 nM	> 100000 nM	> 6.29	> 6.29
CCOC(=O)c1cnc(NN2CCOCC2)n2nc(-c3ccco3)nc12		> 10000 nM	> 100000 nM	> 30000 nM	> 100000 nM		
COc1ccc(CCCn2ncc3c2nc(N)n2nc(-c4ccco4)nc32)cc1		> 10000 nM	1110 nM	> 10000 nM			
O=C(O)c1cnc(NCc2ccc(Cl)cc2)n2nc(-c3ccco3)nc12		> 30000 nM	> 100000 nM	11600 nM	> 100000 nM	> 8.62	> 8.62
